Assay outcomes: PubChem, Johns Hopkins Ion Channel Center
hERG rescue: hERG (human) protection from proarrhythmic block | Q12809 | CHO-hERG, FluxOR thallium flux, dofetilide IC70 present | activation (rescue from dofetilide block), less the hit threshold, % at 10 µM | 0.51% of 310,000 active;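 active means activation above the mean of controls blocked by dofetilide plus 5 SD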;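 further: thallium influx through hERG after potassium depolarization seen as dye fluorescence rise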
KCNK3 block: human KCNK3 channel inhibition, primary screen | B-score at 10 µM | AID 602410 | CHO-KCNK3 thallium flux, FluxOR fluorescence; hits give low values | 0.84% of 340,000 active | O14649;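 active means B-score under library mean minus 4 SD, starting fluorescence ratio at most library mean plus 5 SD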;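 further: more negative B-score means stronger inhibition of thallium flux through KCNK3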
Kir21 inh: blocks the mouse Kir2.1 inward-rectifier potassium channel. 0.85% of 310,000 active. B-score at 10 µM. HEK293-Kir2.1, FluxOR thallium flux fluorescence; hits give low values. P35561;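 active means fluorescence ratio B-score at or below minus 3 SD of library scores, with starting-brightness B-score within 2 SD, cut at about -4.2 in these data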;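 further: channel flux triggered by added potassium and thallium sulfate stimulus; B-score of peak minus minimum fluorescence over baseline after thallium stimulus; more negative B-score means stronger Kir2.1 block with less thallium influx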
KCNQ1 inh: inhibitors of human KCNQ1 potassium channel | CHO-K1 KCNQ1, FluxOR thallium flux fluorescence; hits give high values | B-score at 10 µM | 1.3% of 310,000 active | P51787 | AID 2642;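 active means compounds whose thallium flux B-score, printed positive for inhibition, exceeds three library SD while starting fluorescence stays within three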;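 further: channel opened by potassium depolarization with thallium stimulus after 20 min compound exposure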
KCNQ1 act: potentiators or activators of human KCNQ1 potassium channel. P51787. CHO-K1 KCNQ1, thallium flux FluxOR fluorescence; hits give high values. B-score at 10 µM. 0.35% of 310,000 active. AID 2648;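 active means fluorescence ratio B-score, a plate-corrected score, at least three library SD, with initial intensity B-score within 5 SD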
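Doses: Single concentration per compound, DMSO matched to controls | Test system: KCNQ1-transfected CHO-K1 cells | Timing: 90 min dye loading and 20 min compound exposure, both at room temperature | Measured by: Kinetic FluxOR thallium fluorescence, 10-s 1-Hz baseline, 110-s post-stimulus read | Medium: Assay buffer with matched DMSO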
KCNK9 block: blocks the human KCNK9 two-pore domain potassium channel. B-score at 10 µM. AID 488922. HEK293 KCNK9, FluxOR thallium flux fluorescence; hits give low values. 1.2% of 310,000 active. Q9NPC2;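 active means ratio B-score over 3 SD below the library mean, with starting fluorescence within 5 SD of its mean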;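 further: negative B-score means less thallium flux so channel inhibition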
Target sequence (Q9NPC2 whole entry, looked up, the tested form may be a part): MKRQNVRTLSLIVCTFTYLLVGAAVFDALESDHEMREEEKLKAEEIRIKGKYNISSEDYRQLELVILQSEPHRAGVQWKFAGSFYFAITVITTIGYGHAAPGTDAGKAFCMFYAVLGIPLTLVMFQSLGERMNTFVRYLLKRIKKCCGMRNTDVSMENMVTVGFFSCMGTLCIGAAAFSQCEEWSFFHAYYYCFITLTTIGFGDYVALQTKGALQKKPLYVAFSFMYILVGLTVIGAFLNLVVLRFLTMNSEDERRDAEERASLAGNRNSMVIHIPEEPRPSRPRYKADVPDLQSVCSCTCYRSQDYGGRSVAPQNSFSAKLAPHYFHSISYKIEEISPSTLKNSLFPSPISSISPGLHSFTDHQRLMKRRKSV
Of the large screens only hits and unclear results are named; the others gave an inactive call. Shown are actives, neighbours in structure and some others; about 3.8% of the full set was active somewhere.

C/C(=N\NC(=O)c1ccc(-c2ccccc2)cc1)C1C(=O)c2ccccc2C1=O	KCNQ1 inh 7
CCc1ccc2nc(N=C(N)N)nc(C)c2c1	Kir21 inh -6.09
COc1cccc(N(CC(=O)NCCSc2ccccn2)S(=O)(=O)c2ccccc2)c1	none
CN(C)c1nc(Nc2ccccc2)nc(N(C)C)n1	none
CN(C)CCCN1c2ccccc2Sc2ccc3ccccc3c21	none (no result: hERG rescue, Kir21 inh, KCNQ1 inh, KCNQ1 act, KCNK9 block)
CN(C(=O)c1ccc(NC(=O)Cc2ccc(NC(=O)C3CCCN(C(=O)C4CC4)C3)cc2)cc1)C1CC1 (configuration not stated)	none (no result: hERG rescue, Kir21 inh, KCNQ1 inh, KCNQ1 act, KCNK9 block)
CC(=O)Oc1cccc(NC(=O)c2cccc(C(=O)Nc3cccc(OC(C)=O)c3)c2)c1	none
CCOC(=O)c1c(NC(=O)COC(=O)c2nccnc2N)sc2c1CCC2	KCNK3 block -11 (no result: hERG rescue, Kir21 inh, KCNQ1 inh, KCNQ1 act, KCNK9 block)
CSCCC(NC(=O)c1ccc([N+](=O)[O-])cc1Cl)C(=O)OCC(=O)C12CC3CC(CC(C3)C1)C2 (configuration not stated)	hERG rescue 39
CSCCOC(=O)C1=C(C)NC(=O)CC1c1ccccc1Cl (configuration not stated)	Kir21 inh -5.5
CSc1nc2cc(Oc3cccc(Cl)c3Cl)c(Cl)cc2[nH]1	KCNK3 block -11, KCNQ1 inh 14
Cc1cccc(C)c1OCCCCc1c(C)n[nH]c1C	KCNK9 block -8
O=C(OCc1cccc([N+](=O)[O-])c1)c1ccc2ccccc2n1	hERG rescue 5.2
O=C(NNC(=O)c1cc(-c2ccccc2)nc2ccccc12)c1csc(N2CCOCC2)n1	none
O=C(Nc1nc(-c2ccccn2)cs1)c1cccc(S(=O)(=O)N2CCOCC2)c1	none (no result: hERG rescue, Kir21 inh, KCNQ1 inh, KCNQ1 act, KCNK9 block)
S=c1nc(Cc2ccc(Cl)cc2)[nH]c2ccccc12	KCNQ1 act 43
CCN1CCN(Cc2ccc(NC(=O)Nc3ccc(SC)cc3)cc2)CC1	Kir21 inh -4.82
CCC(C)Nc1ccc(NC(C)CC)cc1 (configuration not stated)	KCNK3 block -8.93 (no result: hERG rescue, Kir21 inh, KCNQ1 inh, KCNQ1 act, KCNK9 block)
COc1ccc(NS(=O)(=O)c2ccc(C(=O)N3CCCCCC3)cc2)cc1	none (no result: hERG rescue, Kir21 inh, KCNQ1 inh, KCNQ1 act, KCNK9 block)
CCn1c(=O)c(C(=O)NNS(=O)(=O)c2ccc(Br)cc2)c(O)c2ccccc21	KCNQ1 inh 6
COc1ccc(N2CCCn3c2nc2c3c(=O)n(CCc3ccccc3)c(=O)n2C)cc1	none
Cc1cccc(NC(=O)Nc2ccc(Cl)cc2)n1	none
COC(CN1CCc2c(C)nc3c(C#N)cnn3c21)OC	hERG rescue 6.3
O=C(c1ccco1)N1CCC(c2nc3c(nnn3Cc3c(Cl)cccc3Cl)c(=O)[nH]2)CC1	none
N=c1sccn1CC(=O)Nc1ccccc1Sc1ccccc1	Kir21 inh -4.84
CC(C)COc1ccc(C(=O)NC(CC(C)C)C(=O)O)cc1 (configuration not stated)	none
O=C(NNC(=O)C1CCCCC1)c1ccncc1	none
COc1ccc(-c2nnc(-c3ccccc3O)o2)cc1	hERG rescue 5.1
COc1ccc(C(C[N+](=O)[O-])c2c(C)[nH]n(-c3ccccc3)c2=O)cc1 (configuration not stated)	Kir21 inh -8.7, KCNQ1 inh 7
CCNC(=S)N1CCN(CC)CC1	none
Cc1ccc(C(C)C)cc1OCC(=O)N1CCN(C(=O)c2ccco2)CC1	none
Cc1nc2c(-c3ccccc3)c(C)nn2c(C)c1CCC(=O)O	none
CCOc1cc(/C=N/NC(=O)c2ccc(O)cc2)ccc1Oc1nc(Cl)ncc1F	KCNK9 block -7.8
CC(=O)Nc1ccc(OCC(O)Cn2cncn2)cc1 (configuration not stated)	none
Cc1[nH]n2c(=O)cc(-c3ccc([N+](=O)[O-])cc3)nc2c1-c1ccccc1	KCNQ1 inh 7
COc1cccc2sc(Nc3nnc(-c4ccccc4Cl)o3)nc12	hERG rescue 8.7, KCNQ1 act 15
NC(=NCCc1c[nH]c2ccccc12)NC(=O)c1ccc(F)cc1	Kir21 inh -7.2
CCSC1=C(C#N)C(c2cccs2)C(C(=O)OC)=C(C)N1 (configuration not stated)	none
CS(=O)(=O)C1=NSC2=NC(=O)/C(=C\c3cccn3-c3ccccc3Cl)C(=N)N21	KCNQ1 inh 10
CC(C)c1ccc(CC(C)C2C3=C(CCCC3=O)OC3=C2C(=O)CCC3)cc1 (configuration not stated)	KCNQ1 inh 7
Cc1cccc(CCNC(=O)Cn2ncc3c([nH]c4ccccc43)c2=O)c1	none
Cc1c(C(=O)OCC(=O)N2CC(=O)Nc3ccccc32)oc2ccc(Br)cc12	hERG rescue 7.2
CCCOc1ccc(/C=C2/C(=O)ON=C2C)cc1OCC	none
Cc1ccc(Cl)cc1N(CC(=O)Nc1cccc(N(C)S(C)(=O)=O)c1)S(C)(=O)=O	none
Cc1cccc(C(=O)NC(=S)NNC(=O)COc2ccc(Cl)cc2)c1	KCNQ1 act 59
O=C(NN1C(=O)C2C(c3ccccc3)C=CC(c3ccccc3)C2C1=O)c1ccccc1 (configuration not stated)	hERG rescue 8.6, KCNK9 block -7.8
N=c1n(N)c2ccccc2n1CC(=O)c1ccc(Br)cc1	Kir21 inh -5.5
COc1ccc(-n2cc(C(=O)c3cc(Cl)ccc3O)cc(C#N)c2=O)cc1	KCNQ1 inh 6
CCCN(Cc1nnc(-c2ccccc2Cl)o1)C(=O)c1ccc(C)c(S(=O)(=O)N2CCOCC2)c1	none
CCCCNC(=O)/C(C#N)=c1\s/c(=C\c2ccccc2OC(F)F)c(=O)n1CCCOC	KCNQ1 inh 7
Cc1ccc(C(=O)OC(C(=O)O)C(OC(=O)c2ccc(C)cc2)C(=O)O)cc1 (configuration not stated)	none (no result: hERG rescue, Kir21 inh, KCNQ1 inh, KCNQ1 act, KCNK9 block)
Cc1cccc(-n2cc(CN3CCN(c4ccccn4)CC3)c(-c3cccc(F)c3)n2)c1	none
Cc1ccc(C)c(/C=C/C(=O)c2ccccc(=O)c2O)c1	hERG rescue 18, KCNQ1 act 27
Cc1ccc(-n2cc(CN3CCN(c4ccccn4)CC3)c(-c3ccc(F)cc3)n2)cc1	KCNQ1 inh 6
COc1ccc(CNC(=O)CN2C(=O)COc3ccc(S(=O)(=O)N4CCOCC4)cc32)cc1	none
O=C(c1cc(-c2ccc(Br)cc2)n[nH]1)N1CCN(C(=O)c2ccccc2Br)CC1	none
Cc1ccc2c(c1)c(-c1ccccc1)nc1nnnn12	hERG rescue 6.0
CCc1nc(SCC(=O)c2ccc3c(c2)OCCO3)c2ccccc2n1	none
Cc1cc(NC(=O)c2sccc2C)n(-c2nc3ccccc3[nH]2)n1	KCNK9 block -7.03
O=C1/C(=C/C=C/c2ccccc2)Oc2c1ccc(O)c2CN1CCN(CCO)CC1	none
S=c1sscc1-c1ccccc1	none (no result: hERG rescue, Kir21 inh, KCNQ1 inh, KCNQ1 act, KCNK9 block)
O=C(NC(Cc1c[nH]c2ccccc12)C(=O)N/N=C/c1cccc2ccccc12)c1cccs1 (configuration not stated)	KCNQ1 inh 6
Cn1c(N)c(C(=O)CSc2nnc(C3CC3)n2Cc2ccccc2)c(=O)[nH]c1=O	none (no result: hERG rescue, Kir21 inh, KCNQ1 inh, KCNQ1 act, KCNK9 block)
CC(CC(=O)Nc1ccc(F)c([N+](=O)[O-])c1)c1ccccc1 (configuration not stated)	KCNQ1 inh 6
COc1cc(CN2CCN(Cc3ccc(SC)cc3)CC2)cc(OC)c1O	none
Cc1c(C)n(CCc2ccccc2)c2ncnc(NCCCN(C)C)c12	none
Cc1ccc(CNC(=O)c2ccc(N3CCC4(CC3)CC(c3ccccc3)=NO4)c(NC(=O)c3c(Cl)cccc3Cl)c2)cc1	none
CCOC(=O)c1nnn(-c2nonc2N)c1-c1ccccc1Cl	Kir21 inh -4.9
CC(C)NCCCOc1ccc(C(C)(C)c2ccccc2)cc1	none
